Reference: BindingDB's records for doi:10.1016/j.bmcl.2017.11.026 (Padmashri Vikhe Patil College of Arts, 2018)

What follows are compounds tested against T1, Tumor necrosis factor (Homo sapiens, UniProt P01375) (assay: Inhibition of LPS-induced TNF-alpha production in human PBMC preincubated for 30 mins followed by LPS addition measured after 5 hrs by ELISA).
Procedure, shortened: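 Donor blood diluted 1:1 in PBS; PBMCs isolated on histopaque, washed, resuspended in RPMI 1640 with 10% FBS and antibiotics, 1 x 10^6 cells/ml (viability ≥98%). Compounds at 0.03–100 μM in DMSO (final 0.5%) for 30 min at 37 °C, 5% CO2, then E. coli 0127:B8 LPS 1 µg/mL final for 5 h. Supernatant TNF-α by ELISA; % inhibition vs vehicle; IC50 mean of three independent experiments.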

T1 sequence (P01375 whole entry): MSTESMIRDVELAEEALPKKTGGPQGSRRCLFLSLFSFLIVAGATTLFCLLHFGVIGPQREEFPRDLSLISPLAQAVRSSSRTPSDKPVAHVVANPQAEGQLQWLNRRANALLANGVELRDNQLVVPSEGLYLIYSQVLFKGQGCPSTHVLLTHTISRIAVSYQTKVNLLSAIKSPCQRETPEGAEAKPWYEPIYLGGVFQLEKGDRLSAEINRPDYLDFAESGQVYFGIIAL

SMILES	IC50 [µM]
O=S(=O)(c1cnc2ccc(Cl)nn12)N1CCN(Cc2ccccc2)CC1	30
COc1ccc(-c2ccc3ncc(S(=O)(=O)N4CCC(C#N)(c5ccccc5)CC4)n3n2)cc1OC	0.5
O=S(=O)(NCC1CCCO1)c1cnc2ccc(Cl)nn12 (configuration not stated)	30
COc1cccc(CNS(=O)(=O)c2cnc3ccc(-c4ccc(S(C)(=O)=O)cc4)nn23)c1	28
O=S(=O)(c1cnc2ccc(-c3cccnc3)nn12)N1CCN(Cc2ccccc2)CC1	18
N#CC1(c2ccccc2)CCN(S(=O)(=O)c2cnc3ccc(Cl)nn23)CC1	25
CS(=O)(=O)c1ccc(-c2ccc3ncc(S(=O)(=O)N4CCC(C#N)(c5ccccc5)CC4)n3n2)cc1	8
O=S(=O)(c1cnc2ccc(-c3cncc(F)c3)nn12)N1CCN(c2ccccn2)CC1	28
O=S(=O)(c1cnc2ccc(-c3cncc(C(F)(F)F)c3)nn12)N1CCN(c2ccccn2)CC1	11
Nc1ncc(-c2ccc3ncc(S(=O)(=O)N4CCN(c5ccccn5)CC4)n3n2)cc1C(F)(F)F	11
CS(=O)(=O)c1ccc(-c2ccc3ncc(S(=O)(=O)N4CCN(c5ccccn5)CC4)n3n2)cc1	12
N#CC1(c2ccccc2)CCN(S(=O)(=O)c2cnc3ccc(-c4cccnc4)nn23)CC1	7
N#CC1(c2ccccc2)CCN(S(=O)(=O)c2cnc3ccc(-c4cncc(C(F)(F)F)c4)nn23)CC1	20
COc1cccc(CNS(=O)(=O)c2cnc3ccc(-c4cncc(F)c4)nn23)c1	6
COc1cccc(CNS(=O)(=O)c2cnc3ccc(-c4cncc(C(F)(F)F)c4)nn23)c1	> 30
O=S(=O)(NCC1CCCO1)c1cnc2ccc(-c3cccnc3)nn12 (configuration not stated)	4
O=S(=O)(NCC1CCCO1)c1cnc2ccc(-c3cncc(F)c3)nn12 (configuration not stated)	4
O=S(=O)(NCC1CCCO1)c1cnc2ccc(-c3cncc(C(F)(F)F)c3)nn12 (configuration not stated)	> 30
O=S(=O)(c1cnc2ccc(-c3cccnc3)nn12)N1CCN(c2ccccn2)CC1	11
N#CC1(c2ccccc2)CCN(S(=O)(=O)c2cnc3ccc(-c4cncc(F)c4)nn23)CC1	> 30
COc1cccc(CNS(=O)(=O)c2cnc3ccc(-c4ccc(OC)nc4)nn23)c1	> 30

SMILES	IC50 [µM]
CS(=O)(=O)c1ccc(-c2ccc3ncc(S(=O)(=O)NCC4CCCO4)n3n2)cc1 (configuration not stated)	> 30
CCN1CCN(S(=O)(=O)c2cnc3ccc(-c4ccc(S(C)(=O)=O)cc4)nn23)CC1	15
CCN1CCN(S(=O)(=O)c2cnc3ccc(-c4ccc(OC)cc4)nn23)CC1	20
CCN1CCN(S(=O)(=O)c2cnc3ccc(-c4cncc(C(F)(F)F)c4)nn23)CC1	9
CCN1CCN(S(=O)(=O)c2cnc3ccc(-c4cncc(F)c4)nn23)CC1	> 30
CCN1CCN(S(=O)(=O)c2cnc3ccc(-c4cccnc4)nn23)CC1	15
COc1cccc(CNS(=O)(=O)c2cnc3ccc(Cl)nn23)c1	> 30
O=S(=O)(c1cnc2ccc(Cl)nn12)N1CCN(c2ccccc2)CC1	30
CCN1CCN(S(=O)(=O)c2cnc3ccc(Cl)nn23)CC1	> 30
NS(=O)(=O)c1cnc2ccc(Cl)nn12	28
O=S(=O)(c1cnc2ccc(-c3cncc(F)c3)nn12)N1CCN(Cc2ccccc2)CC1	> 30
CCN1CCN(S(=O)(=O)c2cnc3ccc(-c4ccc(OC)nc4)nn23)CC1	20
Nc1ncc(-c2ccc3ncc(S(N)(=O)=O)n3n2)cc1C(F)(F)F	4
O=S(=O)(c1cnc2ccc(Cl)nn12)N1CCN(c2ccccn2)CC1	> 30
CS(=O)(=O)c1ccc(-c2ccc3ncc(S(=O)(=O)N4CCN(Cc5ccccc5)CC4)n3n2)cc1	12
COc1ccc(-c2ccc3ncc(S(=O)(=O)N4CCN(c5ccccn5)CC4)n3n2)cn1	> 30
COc1cccc(CNS(=O)(=O)c2cnc3ccc(-c4cccnc4)nn23)c1	0.3
COc1cccc(CNS(=O)(=O)c2cnc3ccc(-c4cnc(N)c(C(F)(F)F)c4)nn23)c1	> 30
COc1ccc(-c2ccc3ncc(S(=O)(=O)NCC4CCCO4)n3n2)cc1 (configuration not stated)	4
COc1ccc(-c2ccc3ncc(S(=O)(=O)NCC4CCCO4)n3n2)cn1 (configuration not stated)	6

What follows are compounds tested against T1, Tumor necrosis factor (assay: Inhibition of LPS-induced TNF-alpha production in human MNC suspension after 20 hrs by radioimmunoassay).

SMILES	IC50 [µM]
COc1ccc([C@@H]2CNC(=O)C2)cc1OC1CCCC1 (racemic) [Adeo]	0.2
